Measurements: ChEMBL document CHEMBL3272032, “Antifolate studies. Activities of 40 potential antimalarial compounds against sensitive and chlorguanide triazine resistant strains of folate-requiring bacteria and Escherichia coli” (J Med Chem, 1977)
Calls of active or inactive are those of the source. The rule behind the calls is not given here.

How the values were obtained:
Enterococcus faecium [1] = experiment: Antibacterial activity against chlorguanide triazine-resistant Streptococcus faecium ATCC 8043 assessed as reduction in growth; format: functional, organism-based
Procedure, shortened: (§1)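 Folate-requiring strains grown in medium with folic acid, 0.002 µg/ml for S. faecium and 0.001 µg/ml for L. casei; P. cerevisiae given folinic acid, 0.001 µg/ml. Resistant substrains came from serial transfer in rising chlorguanide triazine, and the most resistant were used. Compounds tested up to 1000 µg/ml, or 100 µg/ml when supply was limited. Growth read as Klett turbidity; IC50 is the µM concentration giving 50% growth inhibition.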

Lacticaseibacillus casei [2] = experiment: Antibacterial activity against chlorguanide triazine-resistant Lactobacillus casei ATCC 7469 assessed as reduction in growth in presence of 0.001 ug/ml folic acid; format: functional, organism-based; procedure, shortened: as §1
[3] = Antibacterial activity against sensitive Pediococcus cerevisiae ATCC 808 assessed as reduction; format: functional
Procedure, shortened: (§2)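 P. cerevisiae grown with folinic acid at 0.001 μg/ml in the earlier-described medium. Turbidity read on a Klett-Summerson colorimeter. IC50 is the micromolar concentration reducing growth to 50% of control. Top concentration was 1000 μg/ml, or 100 μg/ml when supply was limited.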

Plasmodium berghei [4] = experiment: Antimalarial activity against Plasmodium berghei infected in sc dosed mouse assessed as dose required to survivors for period of 60 days; format: functional
Procedure, shortened: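 Mice infected with a blood-induced P. berghei inoculum were given one subcutaneous dose in peanut oil. Survivors at 60 days counted as cured. The minimum curative dose is the lowest dose that cured any mouse.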

[5] = Antibacterial activity against chlorguanide triazine-resistant Pediococcus cerevisiae ATCC 808 assessed as reduction in growth; format: functional; procedure, shortened: as §1
Escherichia coli [6] = experiment: Antibacterial activity against sensitive Escherichia coli ATCC 10536 assessed as reduction in growth; format: functional, organism-based
Procedure, shortened: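 Growth inhibition in Sahyun et al. medium plus 0.6% acid-hydrolyzed casein. Growth read as turbidity on a Klett-Summerson photoelectric colorimeter. IC50 is the micromolar concentration giving 50% growth inhibition. Top concentration was 1000 μg/ml, or 100 μg/ml when compound was limited.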

Enterococcus faecium [7] = experiment: Antibacterial activity against sensitive Streptococcus faecium ATCC 8043 assessed as reduction in growth; format: functional, organism-based; procedure, shortened: as §1
Plasmodium berghei [8] = experiment: Antimalarial activity against Plasmodium berghei infected in sc dosed mouse assessed as active dose required to increase of 100% in mean survival time; format: functional; details: read-out: MED
Procedure, shortened: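 Mice received a standard blood-induced P. berghei inoculum and were then treated with one subcutaneous dose of compound suspended in peanut oil. The minimum active dose is the lowest dose that raised mean survival time by 100%.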

Pediococcus [9] = experiment: Fold increase in resistance, ratio of IC50 for chlorguanide triazine-resistant Pediococcus cerevisiae ATCC 808 to IC50 for sensitive Pediococcus cerevisiae ATCC 808; format: functional
Procedure, shortened: (§3)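 Resistant substrains were made by serial transfer in rising concentrations of cycloguanil, and the most resistant isolate of each organism was used. Both strains were assayed turbidimetrically under identical conditions. FIR = IC50 of the resistant strain divided by IC50 of the sensitive parent.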

Enterococcus faecium [10] = experiment: Fold increase in resistance, ratio of IC50 for chlorguanide triazine-resistant Streptococcus faecium ATCC 8043 to IC50 for sensitive Streptococcus faecium ATCC 8043; format: functional
Procedure, shortened: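 Resistant S. faecium substrain raised by serial transfer in increasing chlorguanide triazine. IC50 (µM, 50% growth inhibition by turbidity) was found for resistant and parent strains in folic acid (0.002 µg/ml) medium. Fold increase taken as IC50 resistant / IC50 sensitive.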

Pediococcus [11] = experiment: Antibacterial activity against chlorguanide triazine-resistant Pediococcus cerevisiae ATCC 808 assessed as reduction in growth in presence of 0.001 ug/ml folinic acid; format: functional; procedure, shortened: as §1
Escherichia coli [12] = experiment: Antibacterial activity against sensitive Escherichia coli ATCC 10536 assessed as reduction in growth in presence of p-aminobenzoic acid; format: functional, organism-based
Procedure, shortened: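 Reversal test. Drug inhibition was challenged with PABA in Sahyun et al. medium plus 0.6% acid-hydrolyzed casein. Growth read as turbidity on a Klett-Summerson colorimeter. Scored as reversal or nonreversal of the drug inhibition.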

Lacticaseibacillus casei [13] = experiment: Fold increase in resistance, ratio of IC50 for chlorguanide triazine-resistant Lactobacillus casei ATCC 7469 to IC50 for sensitive Lactobacillus casei ATCC 7469; format: functional; procedure, shortened: as §3
Pediococcus [14] = experiment: Antibacterial activity against sensitive Pediococcus cerevisiae ATCC 808 assessed as reduction in growth in presence of 0.001 ug/ml folinic acid; format: functional; procedure, shortened: as §2
Enterococcus faecium [15] = experiment: Antibacterial activity against sensitive Streptococcus faecium ATCC 8043 assessed as reduction in growth in presence of 0.002 ug/ml folic acid; format: functional, organism-based
Procedure, shortened: (§4)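 Folate-requiring strains in the medium of the earlier assay method. Folic acid was 0.002 μg/ml for S. faecium and 0.001 μg/ml for L. casei. Turbidity read on a Klett-Summerson colorimeter. IC50 is the micromolar concentration reducing growth to 50% of control. Top concentration was 1000 μg/ml, or 100 μg/ml if supply was limited.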

Lacticaseibacillus casei [16] = experiment: Antibacterial activity against chlorguanide triazine-resistant Lactobacillus casei ATCC 7469 assessed as reduction in growth; format: functional, organism-based; procedure, shortened: as §1
Lacticaseibacillus casei [17] = experiment: Antibacterial activity against sensitive Lactobacillus casei ATCC 7469 assessed as reduction in growth in presence of 0.001 ug/ml folic acid; format: functional, organism-based; procedure, shortened: as §4
Lacticaseibacillus casei [18] = experiment: Antibacterial activity against sensitive Lactobacillus casei ATCC 7469 assessed as reduction; format: functional, organism-based; procedure, shortened: as §1
Enterococcus faecium [19] = experiment: Antibacterial activity against chlorguanide triazine-resistant Streptococcus faecium ATCC 8043 assessed as reduction in growth in presence of 0.002 ug/ml folic acid; format: functional, organism-based; procedure, shortened: as §1

In the case of `C/C(=C\C(=N\NC(=N)N)c1ccccc1)c1ccccc1`, the IC50 (Enterococcus faecium [1]) is reported as 60 µM, the inhibition (Lacticaseibacillus casei [2]) is reported as “Active” and the IC50 [3] is reported as 25 µM. It also gave an MCD (Plasmodium berghei [4]) of over 640 mg/kg, an IC50 [5] of 13 µM and an IC50 (Escherichia coli [6]) of 51 µM. For the same molecule, the IC50 (Enterococcus faecium [7]) was 11 µM, the minimal effective dose (Plasmodium berghei [8]) was 160 mg/kg and the “Ratio IC50” value (Pediococcus [9]) was 0.5. The “Ratio IC50” value (Enterococcus faecium [10]) was 6, the inhibition (Pediococcus [11]) was “Active” and the inhibition (Escherichia coli [12]) was “Active”. For the same molecule, the “Ratio IC50” value (Lacticaseibacillus casei [13]) was 1, the inhibition (Pediococcus [14]) was “Active” and the inhibition (Enterococcus faecium [15]) was “inactive”. For the same molecule, the IC50 (Lacticaseibacillus casei [16]) was 41 µM, the inhibition (Lacticaseibacillus casei [17]) was “Active” and the IC50 (Lacticaseibacillus casei [18]) was 48 µM.

With `C=C[C@H]1CN2CC[C@H]1C[C@H]2[C@H](O)c1ccnc2ccc(OC)cc12` [QUININE] the IC50 (Enterococcus faecium [1]) was over 2500 µM, the IC50 [3] was 780 µM and the MCD (Plasmodium berghei [4]) was over 640 mg/kg. The IC50 [5] was 850 µM, the IC50 (Escherichia coli [6]) was 1300 µM and the IC50 (Enterococcus faecium [7]) was over 2500 µM. For the same molecule, the minimal effective dose (Plasmodium berghei [8]) was 640 mg/kg, the “Ratio IC50” value (Pediococcus [9]) was 1 and the inhibition (Pediococcus [11]) was “Active”. The “Ratio IC50” value (Lacticaseibacillus casei [13]) was 1, the inhibition (Pediococcus [14]) was “Active” and the IC50 (Lacticaseibacillus casei [16]) was 1200 µM. For the same molecule, the inhibition (Lacticaseibacillus casei [17]) was “Active” and the IC50 (Lacticaseibacillus casei [18]) was 980 µM.

In the case of `N=C(N)NC(=O)Nc1ccc([N+](=O)[O-])cc1`, the IC50 (Enterococcus faecium [1]) is reported as 2500 µM, the inhibition (Lacticaseibacillus casei [2]) is reported as “Active” and the inhibition (Enterococcus faecium [19]) is reported as “Active”. It also gave an IC50 [3] of 83 µM, an MCD (Plasmodium berghei [4]) of 640 mg/kg and an IC50 [5] of 197 µM. It also gave an IC50 (Escherichia coli [6]) of over 4480 µM, an IC50 (Enterococcus faecium [7]) of 1300 µM and a minimal effective dose (Plasmodium berghei [8]) of 640 mg/kg. For the same molecule, the “Ratio IC50” value (Pediococcus [9]) was 2, the “Ratio IC50” value (Enterococcus faecium [10]) was 2 and the inhibition (Pediococcus [11]) was “Active”. For the same molecule, the “Ratio IC50” value (Lacticaseibacillus casei [13]) was 12, the inhibition (Pediococcus [14]) was “Active” and the inhibition (Enterococcus faecium [15]) was “Active”. The IC50 (Lacticaseibacillus casei [16]) was 1800 µM, the inhibition (Lacticaseibacillus casei [17]) was “Active” and the IC50 (Lacticaseibacillus casei [18]) was 157 µM.

In the case of `CC(CNc1nc(Nc2ccc(Cl)c(Cl)c2)nc(C(Cl)(Cl)Cl)n1)N(C)C` (stereo unspecified), the IC50 (Enterococcus faecium [1]) is reported as 14.6 µM, the inhibition (Lacticaseibacillus casei [2]) is reported as “Active” and the inhibition (Enterococcus faecium [19]) is reported as “Active”. The IC50 [3] was 5.9 µM, the MCD (Plasmodium berghei [4]) was 160 mg/kg and the IC50 [5] was 7.5 µM. The IC50 (Enterococcus faecium [7]) was 14.2 µM, the minimal effective dose (Plasmodium berghei [8]) was 80 mg/kg and the “Ratio IC50” value (Pediococcus [9]) was 1. The “Ratio IC50” value (Enterococcus faecium [10]) was 1, the inhibition (Pediococcus [11]) was “Active” and the “Ratio IC50” value (Lacticaseibacillus casei [13]) was 0.9. The inhibition (Pediococcus [14]) was “Active”, the inhibition (Enterococcus faecium [15]) was “Active” and the IC50 (Lacticaseibacillus casei [16]) was 4.9 µM. For the same molecule, the inhibition (Lacticaseibacillus casei [17]) was “Active” and the IC50 (Lacticaseibacillus casei [18]) was 5.7 µM.

`Clc1ccc(Nc2nc(NCCCN3CCCC3)c3ccccc3n2)cc1Cl` gave an IC50 (Enterococcus faecium [1]) of 22 µM, an IC50 [3] of 3.5 µM and an IC50 [5] of 7.9 µM. For the same molecule, the IC50 (Escherichia coli [6]) was 10 µM, the IC50 (Enterococcus faecium [7]) was 32 µM and the “Ratio IC50” value (Pediococcus [9]) was 2. For the same molecule, the “Ratio IC50” value (Enterococcus faecium [10]) was 0.7, the inhibition (Pediococcus [11]) was “Active” and the inhibition (Escherichia coli [12]) was “Active”. For the same molecule, the “Ratio IC50” value (Lacticaseibacillus casei [13]) was 0.6, the inhibition (Pediococcus [14]) was “Active” and the inhibition (Enterococcus faecium [15]) was “Active”. The IC50 (Lacticaseibacillus casei [16]) was 5.7 µM, the inhibition (Lacticaseibacillus casei [17]) was “Active” and the IC50 (Lacticaseibacillus casei [18]) was 10 µM.

In the case of `Cc1nc(C)c(Cl)c(O)c1Cl` [CLOPIDOL], the IC50 (Enterococcus faecium [1]) is reported as 2200 µM, the inhibition (Enterococcus faecium [19]) is reported as “Active” and the IC50 [3] is reported as 833 µM. For the same molecule, the MCD (Plasmodium berghei [4]) was over 640 mg/kg, the IC50 [5] was 1000 µM and the IC50 (Escherichia coli [6]) was over 5200 µM. The IC50 (Enterococcus faecium [7]) was 3700 µM, the minimal effective dose (Plasmodium berghei [8]) was 160 mg/kg and the “Ratio IC50” value (Pediococcus [9]) was 1. For the same molecule, the “Ratio IC50” value (Enterococcus faecium [10]) was 0.6, the inhibition (Pediococcus [11]) was “Active” and the “Ratio IC50” value (Lacticaseibacillus casei [13]) was 0.52. For the same molecule, the inhibition (Pediococcus [14]) was “Active”, the inhibition (Enterococcus faecium [15]) was “Active” and the IC50 (Lacticaseibacillus casei [16]) was 885 µM. For the same molecule, the inhibition (Lacticaseibacillus casei [17]) was “Active” and the IC50 (Lacticaseibacillus casei [18]) was 1700 µM.

With `CN1CCCCC1CNc1nc(-c2ccc(Cl)c(Cl)c2)nc(C(Cl)(Cl)Cl)n1` (stereo unspecified) the IC50 (Enterococcus faecium [1]) was 128 µM, the inhibition (Lacticaseibacillus casei [2]) was “Active” and the inhibition (Enterococcus faecium [19]) was “Active”. For the same molecule, the IC50 [3] was 4.9 µM, the MCD (Plasmodium berghei [4]) was 320 mg/kg and the IC50 [5] was 3.8 µM. The IC50 (Enterococcus faecium [7]) was 132 µM, the minimal effective dose (Plasmodium berghei [8]) was 160 mg/kg and the “Ratio IC50” value (Pediococcus [9]) was 1. The “Ratio IC50” value (Enterococcus faecium [10]) was 0.97, the inhibition (Pediococcus [11]) was “Active” and the “Ratio IC50” value (Lacticaseibacillus casei [13]) was 1.1. The inhibition (Pediococcus [14]) was “Active”, the inhibition (Enterococcus faecium [15]) was “Active” and the IC50 (Lacticaseibacillus casei [16]) was 3.2 µM. The inhibition (Lacticaseibacillus casei [17]) was “Active” and the IC50 (Lacticaseibacillus casei [18]) was 3 µM.
